Results published in ChEMBL document CHEMBL4184143 (J Med Chem, 2017).
Calls of active or inactive are those of the source. The calls are words filed in the database; no cut-off is given here.

What was measured:
Mus musculus [1] = experiment: Toxicity in SCID mouse implanted with human MDA-MB-231 cells assessed as weight loss at 40 mg/kg, po qd measured 2 to 3 times weekly during treatment and weekly post dose; format: organism-based; conditions: in vivo
Procedure, shortened: (§1)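 At ~100 mm3, mice were randomized to treatment or vehicle control. Tumors were measured by electronic calipers. Animals were checked daily for signs of toxicity and weighed 2–3 times weekly on treatment, then at least weekly afterwards.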

[2] = Half life in Sprague-Dawley rat at 25 mg/kg, po by LC/MS method; format: ADME, organism-based; conditions: in vivo
Procedure, shortened: (§2)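 Sprague Dawley rats were dosed iv at 5 mg/kg or orally at 25 mg/kg, with compound dissolved in 20% (v/v) PCP/70% (v/v) PBS vehicle. Blood was drawn by catheter at 0, 5, 15, 30 min and 1, 2, 4, 6, 8, 24 h and spun to plasma, which was stored at −80 °C. Plasma drug was quantified by a validated LC–MS/MS method, and parameters were derived noncompartmentally.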

[3] = Cmax in Sprague-Dawley rat at 25 mg/kg, po by LC/MS method; format: ADME, organism-based; set-up: dose 25 mg/kg, route oral; conditions: in vivo; procedure, shortened: as §2
[4] = Oral bioavailability in Sprague-Dawley rat at 25 mg/kg by LC/MS method; format: ADME, organism-based; conditions: in vivo
[5] = Volume of distribution at steady state in Sprague-Dawley rat at 5 mg/kg, iv by LC/MS method; format: ADME, organism-based; conditions: in vivo, read-out: Vdss
[6] = Clearance in Sprague-Dawley rat at 5 mg/kg, iv by LC/MS method; format: ADME, organism-based; conditions: in vivo
Mus musculus [7] = experiment: Half life in SCID mouse at 5 mg/kg, iv by LC/MS method; format: ADME, organism-based; conditions: in vivo
[8] = AUC (0 to t) in SCID mouse at 5 mg/kg, iv by LC/MS method; format: ADME, organism-based; conditions: in vivo
Procedure, shortened: (§3)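 Mouse plasma samples were stored at −80 °C. Drug levels were quantified by a validated LC–MS/MS method, and pharmacokinetic parameters were calculated by noncompartmental analysis.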

Mus musculus [9] = experiment: Volume of distribution at steady state in SCID mouse at 5 mg/kg, iv by LC/MS method; format: ADME, organism-based; conditions: in vivo
[10] = AUC (0 to t) in SCID mouse at 25 mg/kg, po by LC/MS method; format: ADME, organism-based; conditions: in vivo; procedure, shortened: as §3
[11] = Oral bioavailability in SCID mouse at 25 mg/kg by LC/MS method; format: ADME, organism-based; conditions: in vivo
[12] = Half life in CD1 mouse liver microsomes at 1 uM by LC/MS method; format: ADME, microsome
[13] = Half life in Sprague-Dawley rat liver microsomes at 1 uM by LC/MS method; format: ADME, microsome
[14] = Half life in human liver microsomes at 1 uM by LC/MS method; format: ADME, microsome
[15] = target: T1, Bromodomain-containing protein 2 (Homo sapiens, UniProt P25440); experiment: Binding affinity to human partial length BRD2 bromodomain 1 long isoform (72 to 205 residues) expressed in bacterial expression system by BROMOscan assay
T1 sequence (P25440 whole entry, the tested form may be a part, canonical isoform): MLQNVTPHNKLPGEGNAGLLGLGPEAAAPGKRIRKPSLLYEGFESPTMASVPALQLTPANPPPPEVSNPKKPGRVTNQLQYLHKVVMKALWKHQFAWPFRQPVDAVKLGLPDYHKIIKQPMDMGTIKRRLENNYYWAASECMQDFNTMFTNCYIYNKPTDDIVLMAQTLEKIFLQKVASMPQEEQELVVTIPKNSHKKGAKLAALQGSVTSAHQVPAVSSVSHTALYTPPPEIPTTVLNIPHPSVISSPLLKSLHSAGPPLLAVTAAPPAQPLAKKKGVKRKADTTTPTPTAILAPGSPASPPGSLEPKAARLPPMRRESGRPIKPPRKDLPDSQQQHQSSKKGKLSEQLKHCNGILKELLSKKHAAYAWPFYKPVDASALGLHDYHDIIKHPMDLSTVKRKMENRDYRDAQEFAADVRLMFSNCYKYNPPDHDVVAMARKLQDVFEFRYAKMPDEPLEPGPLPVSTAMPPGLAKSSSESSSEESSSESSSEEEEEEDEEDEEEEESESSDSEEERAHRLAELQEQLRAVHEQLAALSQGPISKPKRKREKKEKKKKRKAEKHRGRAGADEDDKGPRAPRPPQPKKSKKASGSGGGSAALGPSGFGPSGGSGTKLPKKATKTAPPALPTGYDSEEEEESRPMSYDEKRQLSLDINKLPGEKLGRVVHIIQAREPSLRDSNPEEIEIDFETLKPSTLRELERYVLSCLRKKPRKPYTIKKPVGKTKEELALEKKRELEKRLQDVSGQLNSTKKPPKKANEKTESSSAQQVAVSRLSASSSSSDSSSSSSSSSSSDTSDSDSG

[16] = target: T1, Bromodomain-containing protein 2; experiment: Binding affinity to human partial length BRD2 bromodomain 1/2 isoform 1 (K71 to D455 residues) by BROMOscan assay
[17] = target: Bromodomain-containing protein 3 (Homo sapiens, UniProt Q15059); experiment: Binding affinity to human partial length BRD3 bromodomain 2 (G306 to P416 residues) expressed in bacterial expression system by BROMOscan assay
Sequence of Bromodomain-containing protein 3 (Q15059 whole entry, the tested form may be a part): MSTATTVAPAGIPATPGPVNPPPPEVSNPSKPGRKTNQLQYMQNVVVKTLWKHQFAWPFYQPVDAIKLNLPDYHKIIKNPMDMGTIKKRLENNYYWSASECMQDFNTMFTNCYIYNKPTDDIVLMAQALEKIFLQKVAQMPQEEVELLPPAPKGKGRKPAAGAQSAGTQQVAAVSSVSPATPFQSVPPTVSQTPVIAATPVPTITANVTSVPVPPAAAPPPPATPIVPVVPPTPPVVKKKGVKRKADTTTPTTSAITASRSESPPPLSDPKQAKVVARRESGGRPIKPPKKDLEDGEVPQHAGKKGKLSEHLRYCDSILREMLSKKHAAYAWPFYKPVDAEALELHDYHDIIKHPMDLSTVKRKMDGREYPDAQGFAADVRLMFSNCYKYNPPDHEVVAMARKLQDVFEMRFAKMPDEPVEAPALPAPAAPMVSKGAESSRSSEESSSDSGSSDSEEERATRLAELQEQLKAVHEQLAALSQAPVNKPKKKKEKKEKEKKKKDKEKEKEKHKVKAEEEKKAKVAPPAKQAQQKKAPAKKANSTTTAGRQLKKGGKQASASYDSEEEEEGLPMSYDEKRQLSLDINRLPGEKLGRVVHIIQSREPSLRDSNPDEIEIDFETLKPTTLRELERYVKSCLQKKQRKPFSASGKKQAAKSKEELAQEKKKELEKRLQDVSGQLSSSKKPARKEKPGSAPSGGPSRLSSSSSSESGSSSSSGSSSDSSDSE

[18] = target: T2, Bromodomain-containing protein 4 (Homo sapiens, UniProt O60885); experiment: Binding affinity to recombinant human BRD4 bromodomain 1 (44 to 168 residues) by BROMOscan assay
[19] = target: T2, Bromodomain-containing protein 4; experiment: Binding affinity to human partial length BRD4 bromodomain 1/2 long isoform (N44 to E460 residues) expressed in bacterial expression system by BROMOscan assay
[20] = target: Bromodomain testis-specific protein (Homo sapiens, UniProt Q58F21); experiment: Binding affinity to human partial length BRDT bromodomain 2 isoform b (K250 to E382 residues) expressed in bacterial expression system by BROMOscan assay
CREB-binding protein = CREB-binding protein (Homo sapiens, UniProt Q92793); experiment: Binding affinity to human partial length CREBBP (R1081 to G1197 residues) expressed in bacterial expression system by BROMOscan assay
[21] = target: ATPase family AAA domain-containing protein 2B (Homo sapiens, UniProt Q9ULI0); experiment: Binding affinity to human partial length ATAD2B (Q955 to R1082 residues) expressed in bacterial expression system by BROMOscan assay
[22] = target: Bromodomain-containing protein 7 (Homo sapiens, UniProt Q9NPI1); experiment: Binding affinity to human partial length BRD7 (L125 to R254 residues) expressed in […] expression system by BROMOscan assay
Sequence of Bromodomain-containing protein 7 (Q9NPI1 whole entry, the tested form may be a part): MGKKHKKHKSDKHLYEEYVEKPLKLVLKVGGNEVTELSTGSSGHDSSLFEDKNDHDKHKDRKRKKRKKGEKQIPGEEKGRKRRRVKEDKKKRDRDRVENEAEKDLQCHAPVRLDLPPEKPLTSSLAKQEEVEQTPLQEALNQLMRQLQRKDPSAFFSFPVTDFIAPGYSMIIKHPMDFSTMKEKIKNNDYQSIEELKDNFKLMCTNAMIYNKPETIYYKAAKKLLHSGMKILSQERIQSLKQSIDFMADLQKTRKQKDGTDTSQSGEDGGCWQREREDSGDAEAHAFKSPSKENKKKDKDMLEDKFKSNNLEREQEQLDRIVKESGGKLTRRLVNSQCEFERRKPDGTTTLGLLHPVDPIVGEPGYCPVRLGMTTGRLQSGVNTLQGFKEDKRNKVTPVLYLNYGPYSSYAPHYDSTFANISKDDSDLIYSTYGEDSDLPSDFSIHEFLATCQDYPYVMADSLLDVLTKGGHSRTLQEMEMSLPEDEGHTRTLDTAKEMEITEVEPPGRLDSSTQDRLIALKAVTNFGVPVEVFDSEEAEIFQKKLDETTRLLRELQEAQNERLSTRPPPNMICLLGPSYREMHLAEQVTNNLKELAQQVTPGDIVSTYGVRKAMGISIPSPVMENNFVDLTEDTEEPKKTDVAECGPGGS

[23] = target: T3, Bromodomain-containing protein 8 (Homo sapiens, UniProt Q9H0E9); experiment: Binding affinity to human partial length BRD8 bromodomain 1 (S700 to F854 residues) expressed in mammalian expression system by BROMOscan assay
T3 sequence (Q9H0E9 whole entry, the tested form may be a part): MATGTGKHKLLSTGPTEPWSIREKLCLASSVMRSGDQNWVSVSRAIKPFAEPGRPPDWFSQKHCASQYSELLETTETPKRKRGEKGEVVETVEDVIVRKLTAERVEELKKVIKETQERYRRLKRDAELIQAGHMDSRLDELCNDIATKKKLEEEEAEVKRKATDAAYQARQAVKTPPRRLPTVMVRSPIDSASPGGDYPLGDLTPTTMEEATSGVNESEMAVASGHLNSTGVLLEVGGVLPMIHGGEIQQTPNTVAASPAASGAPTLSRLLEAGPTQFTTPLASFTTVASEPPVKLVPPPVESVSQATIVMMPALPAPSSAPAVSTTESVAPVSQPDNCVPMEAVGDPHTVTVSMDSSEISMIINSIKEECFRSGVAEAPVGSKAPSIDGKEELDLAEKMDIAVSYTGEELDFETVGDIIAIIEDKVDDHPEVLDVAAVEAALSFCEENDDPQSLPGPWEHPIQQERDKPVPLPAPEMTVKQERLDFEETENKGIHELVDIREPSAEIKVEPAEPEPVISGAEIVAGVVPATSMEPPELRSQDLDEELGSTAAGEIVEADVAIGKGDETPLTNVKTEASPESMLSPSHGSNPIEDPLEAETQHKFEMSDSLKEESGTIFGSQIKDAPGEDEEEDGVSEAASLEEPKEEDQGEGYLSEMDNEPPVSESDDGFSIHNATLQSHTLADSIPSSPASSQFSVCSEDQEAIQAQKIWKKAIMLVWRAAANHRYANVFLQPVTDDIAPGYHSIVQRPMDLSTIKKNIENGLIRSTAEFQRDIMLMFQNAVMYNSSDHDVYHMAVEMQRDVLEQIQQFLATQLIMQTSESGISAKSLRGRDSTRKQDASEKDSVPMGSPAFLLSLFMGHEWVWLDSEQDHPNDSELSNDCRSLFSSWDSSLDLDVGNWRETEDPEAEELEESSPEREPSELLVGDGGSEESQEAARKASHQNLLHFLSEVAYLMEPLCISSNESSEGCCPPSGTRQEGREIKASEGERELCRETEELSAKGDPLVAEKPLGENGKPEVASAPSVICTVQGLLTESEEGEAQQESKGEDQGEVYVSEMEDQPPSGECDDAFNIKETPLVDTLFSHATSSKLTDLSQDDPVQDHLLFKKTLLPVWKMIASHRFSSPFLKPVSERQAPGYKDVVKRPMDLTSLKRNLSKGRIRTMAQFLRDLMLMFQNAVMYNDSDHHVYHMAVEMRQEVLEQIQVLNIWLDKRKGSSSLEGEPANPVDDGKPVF

[24] = target: T3, Bromodomain-containing protein 8; experiment: Binding affinity to human partial length BRD8 bromodomain 2 (D1095 to F1235 residues) expressed in mammalian expression system by BROMOscan assay
Protein polybromo-1 [25] = target: T4, Protein polybromo-1 (Homo sapiens, UniProt Q86U86); experiment: Binding affinity to human partial length PBRM1 bromodomain 2 (S178 to E291 residues) expressed in bacterial expression system by BROMOscan assay
T4 sequence (Q86U86 whole entry, the tested form may be a part): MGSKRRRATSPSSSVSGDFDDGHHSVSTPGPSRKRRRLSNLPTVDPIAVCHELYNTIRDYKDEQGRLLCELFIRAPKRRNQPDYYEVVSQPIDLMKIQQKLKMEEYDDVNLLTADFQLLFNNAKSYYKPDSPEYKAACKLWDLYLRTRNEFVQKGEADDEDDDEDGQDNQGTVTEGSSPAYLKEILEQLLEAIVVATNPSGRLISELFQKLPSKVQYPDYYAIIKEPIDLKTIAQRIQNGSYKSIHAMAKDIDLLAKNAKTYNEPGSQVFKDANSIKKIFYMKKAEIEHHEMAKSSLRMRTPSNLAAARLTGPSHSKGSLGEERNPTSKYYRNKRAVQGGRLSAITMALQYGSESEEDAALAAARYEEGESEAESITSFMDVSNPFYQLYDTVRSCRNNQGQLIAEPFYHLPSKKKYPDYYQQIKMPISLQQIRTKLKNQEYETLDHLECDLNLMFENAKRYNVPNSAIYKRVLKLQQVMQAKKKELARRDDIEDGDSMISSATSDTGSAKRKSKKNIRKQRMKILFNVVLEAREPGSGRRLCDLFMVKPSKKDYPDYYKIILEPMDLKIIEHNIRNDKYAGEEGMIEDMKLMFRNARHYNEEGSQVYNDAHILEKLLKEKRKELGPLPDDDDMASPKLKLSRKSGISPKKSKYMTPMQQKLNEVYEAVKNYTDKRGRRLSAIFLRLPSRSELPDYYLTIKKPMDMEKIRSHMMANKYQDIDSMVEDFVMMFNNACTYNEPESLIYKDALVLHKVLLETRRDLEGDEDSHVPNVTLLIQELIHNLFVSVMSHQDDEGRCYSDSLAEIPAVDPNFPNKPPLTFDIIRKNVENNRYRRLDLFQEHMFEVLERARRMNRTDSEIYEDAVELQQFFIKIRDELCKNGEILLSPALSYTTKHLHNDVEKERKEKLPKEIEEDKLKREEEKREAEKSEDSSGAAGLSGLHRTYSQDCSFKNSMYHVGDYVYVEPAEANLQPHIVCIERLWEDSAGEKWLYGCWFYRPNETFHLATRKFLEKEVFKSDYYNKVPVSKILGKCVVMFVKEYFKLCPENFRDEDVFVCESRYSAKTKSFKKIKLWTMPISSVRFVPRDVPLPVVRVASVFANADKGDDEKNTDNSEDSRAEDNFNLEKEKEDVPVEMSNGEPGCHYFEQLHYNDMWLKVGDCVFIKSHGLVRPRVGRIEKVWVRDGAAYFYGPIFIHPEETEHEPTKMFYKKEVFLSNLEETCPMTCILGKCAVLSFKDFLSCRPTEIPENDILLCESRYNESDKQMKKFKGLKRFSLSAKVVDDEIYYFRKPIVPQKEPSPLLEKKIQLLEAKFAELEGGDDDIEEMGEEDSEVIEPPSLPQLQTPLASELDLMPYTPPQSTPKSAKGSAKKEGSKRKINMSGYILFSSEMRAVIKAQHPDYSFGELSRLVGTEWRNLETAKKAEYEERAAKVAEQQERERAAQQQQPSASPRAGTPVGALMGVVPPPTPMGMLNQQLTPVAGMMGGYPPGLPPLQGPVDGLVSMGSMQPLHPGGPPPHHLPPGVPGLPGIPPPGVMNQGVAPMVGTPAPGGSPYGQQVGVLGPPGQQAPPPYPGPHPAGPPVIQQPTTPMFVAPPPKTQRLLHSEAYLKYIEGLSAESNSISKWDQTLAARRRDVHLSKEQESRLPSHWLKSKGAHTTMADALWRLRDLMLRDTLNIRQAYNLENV

Protein polybromo-1 [26] = target: T4, Protein polybromo-1; experiment: Binding affinity to human partial length PBRM1 bromodomain 5 (S645 to D766 residues) expressed in bacterial expression system by BROMOscan assay
[27] = target: SWI/SNF-related matrix-associated actin-dependent regulator of chromatin subfamily A member 2 (Homo sapiens, UniProt P51531); experiment: Binding affinity to human partial length SMARCA2 (S1377 to Q1486 residues) expressed in bacterial expression system by BROMOscan assay
[28] = target: SWI/SNF-related matrix-associated actin-dependent regulator of chromatin subfamily A member 4 (Homo sapiens, UniProt P51532); experiment: Binding affinity to human partial length SMARCA4 (A1448 to S1575 residues) expressed in bacterial expression system by BROMOscan assay
[29] = target: Transcription intermediary factor 1-alpha (Homo sapiens, UniProt O15164); experiment: Binding affinity to human partial length TRIM24 expressed in bacterial expression system by BROMOscan assay
HCC1143 = experiment: Cytotoxicity against human HCC1143 cells assessed as cell growth inhibition after 4 days by WST-8 assay; format: functional, cell-based; conditions: HCC1143, 96 h
Procedure, shortened: (§4)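 Breast cancer cells were seeded at 3,000 cells/well, treated with serially diluted compound in medium and cultured for 4 days. Growth was read by WST-8 (10% v/v final, 1–3 h) at 450 nm. Readings were normalized to DMSO-treated cells, and IC50 was obtained by nonlinear regression.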

HCC1937 = experiment: Cytotoxicity against human HCC1937 cells assessed as cell growth inhibition after 4 days by WST-8 assay; format: functional, cell-based; conditions: HCC1937, 96 h; procedure, shortened: as §4
Mus musculus [30] = experiment: Toxicity in SCID mouse implanted with human MV4-11 cells at 50 mg/kg, po qd measured 2 to 3 times weekly during treatment and once weekly post dose; format: organism-based; conditions: in vivo; procedure, shortened: as §1
MDA-MB-231 = experiment: Antitumor activity against human MDA-MB-231 cells xenografted in SCID mouse assessed as tumor growth inhibition at 40 mg/kg, po qd measured 2 to 3 times weekly during treatment and weekly post dose; format: functional, organism-based; procedure, shortened: as §1

half-life [2]: 2.9 h
Cmax [3]: 7330 ng/mL
bioavailability [4]: 93%
Vd [5]: 2 L/kg
clearance [6]: 13.2 mL/min/kg
t1/2 (Mus musculus [7]): 0.5 h
AUC(0-t) [8]: 3690 ng·h/mL
Vdss (Mus musculus [9]): 2.75 L/kg
AUC(0-t) [10]: 9140 ng·h/mL
bioavailability [11]: 50%
t1/2 [12]: > 1 h
t1/2 [13]: > 1 h
t1/2 [14]: > 1 h
Kd [15]: 4.5 nM
Kd [16]: 1.1 nM
Kd [17]: 0.69 nM
Kd [18]: 8.4 nM
Kd [19]: 1.8 nM
Kd [20]: 5.5 nM
Kd (CREB-binding protein): 520 nM
Kd [21]: > 4000 nM
Kd [22]: > 4000 nM
Kd [23]: > 4000 nM
Kd [24]: > 4000 nM
Kd (Protein polybromo-1 [25]): > 4000 nM
Kd (Protein polybromo-1 [26]): > 4000 nM
Kd [27]: > 4000 nM
Kd [28]: > 4000 nM
Kd [29]: > 4000 nM
SMILES: COc1cc2c(cc1-c1c(C)noc1C)[nH]c1nc(C)nc(-c3ccnc4ccccc34)c12
Activity (Mus musculus [1]): Non-Toxic
IC50 (HCC1143): > 2000 nM
IC50 (HCC1937): > 2000 nM
Activity (Mus musculus [30]): Non-Toxic
TGI (MDA-MB-231): Active
